The full list was thinned out, with hits kept by preference.
CHOP UPR activ: apoptotic UPR (CHOP) activation | CHO-CHOP luciferase reporter, luminescence; percent of tunicamycin response over DMSO baseline | activation, % at 10 µM | hit rate 0.34% among 330,000 | AID 449763;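 active = at 10 µM dose, activation of 40% or more, normalized to positive control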;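 note: 100% = tunicamycin at 10 µg/mL and 0% = DMSO alone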
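System: CHO CHOP reporter cells. Amount: 500 cells per well. Buffer or medium: F12 medium, 10% FBS. Compound dosing: one dose, 10 µM in 0.5% DMSO. Incubation: 6 h compound exposure at 37 °C after overnight seeding. Technique: Steady-Glo luciferase luminescence. Benchmarks: tunicamycin and DMSO controls.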
L major viab: Leishmania major promastigote growth inhibition; hit rate 9% among 200,000; Leishmania major promastigotes, resazurin fluorescence viability; inhibition, % at 10 µM; in the data active = inhibition above about 50%;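 note: promastigotes grown with compound for 44 hours at 28 °C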
T cruzi inh: blocks replication of Trypanosoma cruzi; T. cruzi beta-gal in NIH3T3, luminescence, 90 h; inhibition, % (no concentration beside the values); hit rate 1.4% among 300,000; AID 1885;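 active = mean inhibition across valid replicates above about 55%, limit read from the data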;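 note: signal also drops with host cell toxicity which is not excluded here; 0% = plate median of DMSO wells and 100% = zero luminescence signal; higher percent means less beta-gal luminescence so fewer parasites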
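System: mouse NIH/3T3 fibroblasts infected with β-gal-expressing T. cruzi Tulahuen C4 / Input: NIH/3T3 cells, 5,000 per well / Buffer or medium: Low-serum DMEM with 2% FBS / Probe or stimulus: 5000 reporter trypomastigotes per well / Schedule: ≥90 h infection period, 3 h prior cell attachment / Measured by: GalScreen luminescence, 60 min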
UPR XBP1 act: adaptive UPR (XBP1) activation; activation, % at 20 µM; AID 463104; CHO-XBP1 luciferase reporter, IRE1-XBP1 UPR activation, luminescence; percent of tunicamycin response, DMSO as zero; hit rate 0.33% among 330,000;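 active = versus positive control, 20 µM dose yields 30% or more activation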;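 note: 100% = tunicamycin at 10 µg/mL and 0% = DMSO only wells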
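Material – CHO cell line with stable XBP1 luciferase reporter · Buffer or medium – F12 plus 10% FBS · Compound – single point, 20 µM final compound, 1% DMSO · Schedule – 16-18 h cell attachment at 37 °C, then 6 h compound exposure · Signal – Steady-Glo luminescence read · Benchmarks – high control tunicamycin 10 µg/mL final, low control DMSO vehicle only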
Dynein transport: blocks dynein driven cargo transport along microtubules | 3617.4 mouse cells, GR-EGFP nuclear translocation imaging; test concentration mostly 20 µM; stimulated with dexamethasone, 1 µM; active compounds read low | z-score, hits read low | hit rate 0.47% among 220,000;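 active = plate z-score of nuclear minus cytoplasmic receptor signal below a set negative limit, without overly bright fluorescence or cell loss, cut at about -3.5 in these data, passing the limit was not always enough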;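 note: z-score of nuclear minus cytoplasmic ring GR-EGFP intensity difference per well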
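Buffer or medium: Induction medium lacking tetracycline, stripped serum | Also added: Dexamethasone agonist, 1.0 µM final, for 30 min | Timing: 48 h induction, 1 h compound, 30 min dex at 37 °C | Detection: Formaldehyde fixation, Hoechst nuclear stain, 10x automated fluorescence imaging | Measure: Nuclear versus cytoplasmic GR-EGFP signal, averaged per well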
CHOP inh: blocks CHOP induction under ER stress. CHO-K1 CHOP-promoter luciferase, tunicamycin-induced, 15-18 h. inhibition, % at 10 µM. hit rate 3.8% among 220,000;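 active = compounds that reduced the stress-induced luciferase reporter signal by more than about 70% of percent inhibition, limit read from the data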;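 note: 0% = tunicamycin plus vehicle and 100% = wells without tunicamycin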
* = called active by the depositor; · = no result shown.

SMILES | CHOP UPR activ | L major viab | T cruzi inh | UPR XBP1 act | Dynein transport | CHOP inh
O=C1O/C(=C/c2ccccc2)c2ccccc21 | 4 | -4 | -11 | 4 | -0.68 | 3
O=c1[nH][nH]c(C(F)(F)F)c1C=Nc1ccccc1 | 2 | -3 | -6 | 3 | 0.77 | -13
O=C(NCCNc1ccc([N+](=O)[O-])cc1C(F)(F)F)c1ccccc1F | 0 | 42 | 9 | -2 | -0.29 | 27
CCN(CC)S(=O)(=O)c1ccc(Cl)c(C(=O)OC)c1 | 1 | 61* | 13 | 0 | -0.71 | 41
C/C(=N\NC(=O)CNc1cccc(C)c1)c1ccc(Br)s1 | 9 | 57* | 7 | 1 | -0.88 | 39
Oc1c(C=Nc2ccccc2)sc(=S)n1Cc1ccccc1 | -1 | -3 | 14 | 1 | 0.74 | 80*
COC1=CCC2([N+](=O)[O-])CN(CCO)CC1([N+](=O)[O-])C2 (configuration not stated) | 0 | -5 | -11 | -3 | -0.45 | 8
CCc1nn2c(=O)cc(COC(=O)c3cc(Cl)c(OC)c(OC)c3)nc2s1 | -2 | · | · | -1 | · | ·
COc1ccc(-n2c(C)cc(/C=C3\SC(=S)N(Cc4ccco4)C3=O)c2C)cc1 | · | 68* | 26 | · | -0.43 | 14
Cc1ccc2ncccc2c1NC(=S)NC(=O)c1ccccc1 | -3 | -4 | -17 | 0 | -0.97 | 14
CCOC(=O)N1CC=C2C(C#N)=C(N)C(C#N)(C#N)[C@H](c3ccc(OC(C)C)c(OCC)c3)[C@H]2C1 | 4 | -5 | 18 | 1 | -0.81 | 9
CC(C)(C)c1ccc(/C=C/C(=O)N2CCc3ccccc3C2)cc1 | -1 | -5 | 15 | -1 | 0.95 | 61
Cc1cc(C(=O)N/N=C/c2cc(Br)cc([N+](=O)[O-])c2O)c2ccccc2n1 | -1 | -2 | 34 | -1 | 0.5 | 34
CC(C(=O)Nc1ccc2[nH]c(=O)[nH]c2c1)N1CCN(Cc2ccc3c(c2)OCO3)CC1 (configuration not stated) | 1 | · | · | -2 | · | ·
COc1ccc(Br)cc1/C=C/C(=O)Nc1c(C)cccc1C | 1 | 62* | 33 | -1 | 0.085 | 3
CCN(CC)c1ccc(NC(=O)c2ccccc2)cc1S(=O)(=O)Nc1ccccc1OC | 1 | 100* | 39 | -2 | -0.3 | 15
O=C(Nc1ccccn1)c1ccc([N+](=O)[O-])o1 | 0 | 99* | 32 | 1 | -0.72 | -31
CC(C)c1ccc(-c2nc(N3CCCCCC3)nc3n[nH]c(N)c23)cc1 | 1 | 2 | 28 | 2 | -0.27 | 80*
CC(=O)/C=C1\N(C)c2ccc(C)cc2C1(C)C | 2 | 91* | 66* | -3 | -0.12 | 36
CC(C)CNC(=O)c1cc(=O)[nH]c2ccc(S(=O)(=O)Nc3ccc(F)cc3)cc12 | 2 | · | 1 | 7 | · | ·
Cc1oc2c(CN3CCCC3)c(O)ccc2c(=O)c1-c1ccc(Cl)cc1 | -3 | 97* | -8 | -5 | -0.16 | 18
N#CC(C#N)=c1ccc2c(c1)NC1(CCCCC1)N=2 | 12 | 100* | 11 | 1 | -1.7 | ·
CCS(=O)(=O)c1nc(S(=O)(=O)c2ccc(Cl)cc2)c(N2CCc3ccccc3C2)s1 | 2 | 51* | -21 | -1 | -1.4 | 41
CCC1CN(C(=O)N2CCC(C(=O)NCc3ccco3)CC2)c2cc(C)ccc2O1 (configuration not stated) | 2 | · | -1 | -1 | · | ·
CC(C)CN(C(=O)CSc1nc2ccccc2o1)c1c(N)n(Cc2ccccc2)c(=O)[nH]c1=O | -1 | · | · | -1 | · | ·
Cc1cccc(NC(=O)C2(C)CC3c4ccccc4C2c2ccccc23)c1C (configuration not stated) | 3 | 71* | 26 | -2 | -0.3 | -5
COc1ccc(/C=N/NC(=O)Nc2cccc3nsnc23)c(OC)c1 | -3 | -9 | · | 20 | -0.096 | 47
Nc1c(-c2ccc(Cl)cc2)cnn1-c1cccc([N+](=O)[O-])c1 | 5 | -5 | 7 | 2 | 0.13 | 78*
CCCN(C(=O)c1cn(C)c(=O)c2ccccc12)c1ccccc1C | 0 | · | 6 | 0 | · | ·
CC1=C(C(=O)Nc2cccc(C(=O)NCc3ccccc3C)c2)SCCO1 | -2 | · | 10 | -5 | · | ·

Screening data from PubChem.
